Reference: paper PMC4085604 (Scientific Reports, 2014)

Columns and labels:
[1] = tested on: BHQ-10-labeled anti-His-tag mAb “8-4-4”; assay: Homogeneous His6 detection assay; assay type: binding, mouse; details: for phosphorescence response, in words: increasing protein concentration, TRF after 90 s shaking; for detectability within total assay time, in words: total assay time of less than two minutes
How it was run: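 His6-tagged proteins (C- or N-terminal tag, or chemically His6-labeled BSA) in PBS pH 7.4 with 2 mg/mL BSA, or in E. coli lysate. Premixed with EuLH-HHRHH-NH2 donor peptide solution (40 nmol/L), then BHQ-10-labeled antibody solution (80 nmol/L) added. After 90 s shaking, read TRF at ex 370/em 616 nm. Triplicates. LOD is the lowest concentration whose mean exceeds blank plus 3 SD.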

anti-His-tag mAb “8-4-4” = assay type: binding, mouse; details: inferred from FRET efficiency curve

**Q.** With “Bovine serum albumin [BSA, reference compound]” as the molecule, how does the “phosphorescence response, in words” value ([1]; n = 3) read?
**A.** no response

**Q.** For “NPP3-His6: recombinant protein with C-terminal His-tag”, which “detectability within total assay time, in words” value [1] is on record?
**A.** could be detected highly significantly and semi-quantitatively

**Q.** With HHHHHH-NH2 as the molecule, how does the “affinity to the anti-His-tag antibody, in words” value (shortened to “affinity”) (anti-His-tag mAb “8-4-4”) read?
**A.** strong and specific interaction between the peptide and the antibody

**Q.** HHHHH-NH2 was tested. Which “affinity” value (anti-His-tag mAb “8-4-4”) did it give?
**A.** did not influence the FRET efficiency curve substantially, and therefore also not the affinity

**Q.** How did the “affinity” value (anti-His-tag mAb “8-4-4”) turn out when HHEHH-NH2 was run?
**A.** full loss of affinity to the anti-His-tag antibody

B1: His6-trigger factor: trigger factor (N-terminal His-tag) (protein, UniProt P0A850 1-432, looked up)
Trigger factor: MQVSVETTQGLGRRVTITIAADSIETAVKSELVNVAKKVRIDGFRKGKVPMNIVAQRYGASVRQDVLGDLMSRNFIDAIIKEKINPAGAPTYVPGEYKLGEDFTYSVEFEVYPEVELQGLEAIEVEKPIVEVTDADVDGMLDTLRKQQATWKEKDGAVEAEDRVTIDFTGSVDGEEFEGGKASDFVLAMGQGRMIPGFEDGIKGHKAGEEFTIDVTFPEEYHAENLKGKAAKFAINLKKVEERELPELTAEFIKRFGVEDGSVEGLRAEVRKNMERELKSAIRNRVKSQAIEGLVKANDIDVPAALIDSEIDVLRRQAAQRFGGNEKQALELPRELFEEQAKRRVVVGLLLGEVIRTNELKADEERVKGLIEEMASAYEDPKEVIEFYSKNKELMDNMRNVALEEQAVEAVLAKAKVTEKETTFNELMNQQA
modifications: N-terminal His6 tag
**Q.** Which results are given for B1?
**A.** phosphorescence response, in words ([1]; n = 3): increasing phosphorescence intensities with increasing protein concentration; detection limit ([1]; mass concentration, sample 50 μL + donor peptide EuLH-HHRHH-NH2 (10 μL, 40 nmol/L) + BHQ-10-mAb (40 μL, 80 nmol/L), PBS pH 7.4 with 2 mg/mL BSA, 90 s, n = 3, background plus 3x SD): 39 mg/L; detectability within total assay time, in words [1]: could be detected highly significantly and semi-quantitatively
